Calls of active or inactive are those of the source. No cut-off for these calls is given here.
Assays:
INS1 [1] = test: Cytoprotective activity in rat INS-1 cells assessed as protection against tunicamycin-induced ER stress-mediated reduction in cell viability after 3 days by CellTiter-Glo assay; conditions: INS1, 72 h
[2] = target: T1, Eukaryotic translation initiation factor 2-alpha kinase 3 (Rattus norvegicus, UniProt Q9Z1Z1); test: Inhibition of PERK activation in rat INS-1 cells assessed as suppression of tunicamycin-induced CHOP mRNA expression after 8 hrs by qRT-PCR analysis; assay type: cell-based
T1 sequence (Q9Z1Z1 whole entry): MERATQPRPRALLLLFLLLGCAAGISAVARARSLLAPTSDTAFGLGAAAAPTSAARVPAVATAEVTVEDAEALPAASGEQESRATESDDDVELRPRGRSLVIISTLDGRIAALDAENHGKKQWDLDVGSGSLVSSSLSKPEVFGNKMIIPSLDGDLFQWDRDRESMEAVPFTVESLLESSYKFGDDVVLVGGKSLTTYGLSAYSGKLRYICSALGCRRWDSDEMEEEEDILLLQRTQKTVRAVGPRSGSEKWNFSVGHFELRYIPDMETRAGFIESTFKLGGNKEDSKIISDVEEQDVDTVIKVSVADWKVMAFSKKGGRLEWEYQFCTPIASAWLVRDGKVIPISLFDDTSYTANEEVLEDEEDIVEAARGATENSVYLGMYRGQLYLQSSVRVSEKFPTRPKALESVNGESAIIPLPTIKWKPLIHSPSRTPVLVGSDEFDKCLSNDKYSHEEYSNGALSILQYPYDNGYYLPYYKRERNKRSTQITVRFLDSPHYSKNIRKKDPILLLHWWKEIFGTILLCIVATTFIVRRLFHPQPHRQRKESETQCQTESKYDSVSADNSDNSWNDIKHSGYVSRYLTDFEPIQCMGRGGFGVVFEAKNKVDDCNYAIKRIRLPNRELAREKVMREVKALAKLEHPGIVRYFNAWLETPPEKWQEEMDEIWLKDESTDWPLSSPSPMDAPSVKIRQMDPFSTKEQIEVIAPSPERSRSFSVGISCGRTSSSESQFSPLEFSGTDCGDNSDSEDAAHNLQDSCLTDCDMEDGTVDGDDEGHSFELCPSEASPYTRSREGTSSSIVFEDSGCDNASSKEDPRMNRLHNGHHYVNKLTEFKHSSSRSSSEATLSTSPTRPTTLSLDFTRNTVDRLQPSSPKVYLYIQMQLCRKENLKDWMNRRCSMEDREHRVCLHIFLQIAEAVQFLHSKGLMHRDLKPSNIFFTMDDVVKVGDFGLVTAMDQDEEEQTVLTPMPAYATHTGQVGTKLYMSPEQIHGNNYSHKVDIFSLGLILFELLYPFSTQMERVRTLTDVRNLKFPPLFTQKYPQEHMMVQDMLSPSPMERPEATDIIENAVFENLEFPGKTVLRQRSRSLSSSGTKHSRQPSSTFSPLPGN
Outline: (§1)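 INS-1 cells, 4×10^5 per well, were exposed to tunicamycin 0.1 μg/mL with compound or DMSO for 8 h. qRT-PCR for ATF4, CHOP, Bip, GRP94, or spliced XBP1 using splicing-specific primers. Values were normalized to cyclophilin A by ΔΔCt and given as fold over untreated control. Triplicate wells, 3 independent experiments.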

INS1 [3] = test: Cytoprotective activity against tunicamycin ER stress-induced apoptosis in rat INS-1 cells assessed as inhibition of tunicamycin-induced cleaved caspase3 expression up to 1 uM after 24 hrs by Western blot analysis; assay type: functional, cell-based
Outline: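 INS-1 cells, 8×10^5 per 60-mm dish, were exposed to tunicamycin 0.1 μg/mL plus compound or DMSO for 24 h. 20 μg lysate protein was run on 7% SDS-PAGE and immunoblotted for cleaved caspase-3 and PARP (1:1000), with α-tubulin as loading control; 3 independent experiments.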

Rattus norvegicus [4] = species: Rattus norvegicus; test: Inhibition of IRE1alpha activation in rat INS-1 cells assessed as suppression of tunicamycin-induced increase in XBP1 mRNA levels up to 10 uM after 8 hrs by agarose gel electrophoresis method; assay type: cell-based
Outline: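 INS-1 cells were exposed to tunicamycin 0.1 μg/mL with compound or DMSO for 8 h. Total XBP1 mRNA was amplified by RT-PCR, and the spliced and unspliced forms were separated electrophoretically.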

INS1 [5] = test: Effect on CHOP mRNA level in rat INS-1 cells up to 10 uM after 8 hrs by qRT-PCR analysis; assay type: ADME, cell-based; conditions: ins1, 8 h; outline: as §1
INS1 [6] = test: Protection against tunicamycin ER stress-induced suppression of INS1 mRNA expression in rat INS-1 cells up to 1 uM after 24 hrs by qRT-PCR analysis; assay type: functional, cell-based
Outline: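 INS-1 cells were exposed to tunicamycin 0.1 μg/mL with compound or DMSO for 24 h. INS1, INS2, PDX1 and MafA mRNA were measured by qRT-PCR and normalized to cyclophilin A by the comparative Ct method. Triplicate wells, 3 independent experiments.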

[7] = target: T2, Eukaryotic translation initiation factor 2-alpha kinase 3 (Rattus norvegicus) (UniProt Q9Z1Z1); test: Inhibition of tunicamycin ER stress-induced PERK activation in rat INS-1 cells assessed as suppression of tunicamycin-induced increase in CHOP protein levels up to 10 uM after 8 hrs by Western blot analysis; assay type: cell-based
T2 sequence (whole entry): T1 sequence (Q9Z1Z1 whole entry)
Outline: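 INS-1 cells were exposed to tunicamycin 0.1 μg/mL with compound or DMSO for 8 h. Lysates were immunoblotted for ATF4 and CHOP (1:1000). Bands were quantified by densitometry and normalized to α-tubulin; 3 independent experiments.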

Rattus norvegicus [8] = species: Rattus norvegicus; test: Inhibition of tunicamycin ER stress-induced IRE1alpha activation in rat INS-1 cells assessed as suppression of tunicamycin-induced increase in XBP1 mRNA levels up to 10 uM after 8 hrs by qRT-PCR analysis; assay type: cell-based; outline: as §1
INS1 [9] = test: Cytotoxicity against rat INS-1 cells assessed as reduction in cell viability up to 10 uM after 3 days by CellTiter-Glo assay; assay type: cell-based; conditions: ins1, 72 h
Outline: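 INS-1 cells, 3×10^3 per well, were given compound or DMSO alone (no tunicamycin) for 72 h. Intracellular ATP was read by luminescence and expressed as fold of untreated cells. Triplicate wells, three independent experiments.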

IC50 [2]: 37 nM | inhibition [7]: Active
SMILES: O=C(NCc1ccc(C(F)(F)F)cc1)c1cccc(CN2CCCCC2)c1
EC50 (INS1 [1]): 30 nM | inhibition (INS1 [3]): Active | inhibition (Rattus norvegicus [4]): Active | Activity (INS1 [5]): Non-Toxic | Activity (INS1 [6]): Active | inhibition (Rattus norvegicus [8]): Active | Activity (INS1 [9]): Non-Toxic

— ChEMBL document CHEMBL4038317, “Discovery of a Benzamide Derivative That Protects Pancreatic β-Cells against Endoplasmic Reticulum Stress” (J Med Chem, 2017)
